For the experiment, the system named is 7TDI. Briefly: Inhibition of IL6-dependent growth of 7TDI cells at 10 uM relative to madindoline A. In kind it is functional, Mus musculus. A digest of the protocol: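 IL-6-dependent 7TDI cell line; growth inhibition measured with each analogue present at 10 μM. Values expressed against the natural compound.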

`CCCCCCCCCC1=C(C)C(=O)[C@](C)(CN2c3ccccc3[C@]3(O)CCO[C@H]23)C1=O` displayed an Activity of 3.9.

The compound `O[C@@]12CCO[C@@H]1Nc1ccccc12` registered an Activity of 0.

In turn, `CCC1=C(C)C(=O)[C@](C)(CN2c3ccccc3[C@]3(O)CCO[C@H]23)C1=O` returned an Activity of 0.

`CCCCCCCCCCCC1=C(C)C(=O)[C@](C)(CN2c3ccccc3[C@]3(O)CCO[C@H]23)C1=O` yielded an Activity of 3.4.

`CCCCCC(=O)O[C@@]12CCO[C@@H]1N(C[C@]1(C)C(=O)C(C)=C(CCCC)C1=O)c1ccccc12` had an Activity of 2.6.

`CCCCCCCCCCCCCCCCCCCCCC1=C(C)C(=O)[C@](C)(CN2c3ccccc3[C@]3(O)CCO[C@H]23)C1=O` had an Activity of 0.

As for `CCCCCCCC1=C(C)C(=O)[C@](C)(CN2c3ccccc3[C@]3(O)CCO[C@H]23)C1=O`, the Activity was found to be 3.2.

Take `CCCCCCCCCC(=O)O[C@@]12CCO[C@@H]1N(C[C@]1(C)C(=O)C(C)=C(CCCC)C1=O)c1ccccc12`: the Activity amounted to 0.

With `CCCCC1=C(C)C(=O)[C@@](C)(CN2c3ccccc3[C@@]3(O)CCO[C@@H]23)C1=O`, the Activity was found to be 0.

On to `CC1=C(C)C(=O)CC1=O`, for which the Activity was found to be 0.

`CCCCC1=C(C)C(=O)[C@@](C)(CN2c3ccccc3[C@]3(OC(C)=O)CCO[C@H]23)C1=O`: the Activity is recorded as 1.2.

On to `CC1=C(C)C(=O)C(C)(CN2c3ccccc3[C@]3(O)CCO[C@H]23)C1=O`, for which the Activity turned out to be 0.

`CCCCC1=C(C)C(=O)[C@@](C)(CN2c3ccccc3[C@]3(O)CCO[C@H]23)C1=O` displayed an Activity of 1.

In turn, `CC1=C(Cc2ccccc2)C(=O)[C@@](C)(CN2c3ccccc3[C@]3(O)CCO[C@H]23)C1=O` showed an Activity of 0.9.

For `CCCCC1=C(C)C(=O)[C@@](C)(CN2c3ccc(Cl)cc3[C@]3(O)CCO[C@H]23)C1=O`, the Activity was determined as 0.8.

`CCCCC1=C(C)C(=O)[C@@](C)(CN2c3ccccc3[C@]3(OC(=O)c4ccccc4)CCO[C@H]23)C1=O`: the Activity was found to be 2.6.

As for `CCCCC1=C(C)C(=O)[C@@](C)(Cn2cc(CCO)c3ccccc32)C1=O`, the Activity was 0.9.

`CCCCC1=C(C)C(=O)[C@@](C)(CN2c3ccc(I)cc3[C@]3(O)CCO[C@H]23)C1=O` showed an Activity of 2.8.

For `CCCCC1=C(C)C(=O)[C@@](C)(CN2c3ccc(Br)cc3[C@]3(O)CCO[C@H]23)C1=O`, the Activity stood at 2.8.

The record behind these values is ChEMBL document CHEMBL1147008, “Design, synthesis, and biological activities of madindoline analogues” (2006).
